# Results of several laboratories.
# Protocols differ between the studies behind these lines.
# Target: Serine/threonine-protein kinase 17A (STK17A, Homo sapiens, UniProt Q9UEE5)
# Residues used in one study (Q9UEE5 1-414): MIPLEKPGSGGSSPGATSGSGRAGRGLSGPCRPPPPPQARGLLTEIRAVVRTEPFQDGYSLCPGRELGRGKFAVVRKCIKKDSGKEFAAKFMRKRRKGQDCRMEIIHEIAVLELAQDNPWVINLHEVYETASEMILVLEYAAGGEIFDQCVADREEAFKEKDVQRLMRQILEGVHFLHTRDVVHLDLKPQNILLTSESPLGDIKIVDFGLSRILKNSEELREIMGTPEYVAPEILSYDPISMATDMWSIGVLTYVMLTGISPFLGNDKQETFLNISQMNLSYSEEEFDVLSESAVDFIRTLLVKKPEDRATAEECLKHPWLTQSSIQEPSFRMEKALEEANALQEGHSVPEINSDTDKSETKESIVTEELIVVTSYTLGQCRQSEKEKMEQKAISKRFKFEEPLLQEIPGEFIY
Compound,test,conditions,remaining binding
c1cncc(-c2cccc(Nc3nccc(NC4CCCCC4)n3)c2)c1,"binding, competition with immobilised ligand",10 µM,47%
O=C(Nc1cccnn1)N1CCC(=Cc2cccc(Oc3ccc(C(F)(F)F)cn3)c2)CC1,"cell-free assay, competition with immobilised ligand",1 µM,79%
CCN1CCN(Cc2ccc(C(=O)Nc3ccc(C)c(Oc4ccc5c(c4)CC(=O)N5)c3)cc2C(F)(F)F)CC1,"binding, competition with immobilised ligand",1 µM,100%
O=C(c1ccc(Nc2ncc(Cl)c(-c3ccc(Cl)s3)n2)cc1)N1CCC(N2CCCC2)CC1,"binding, competition with immobilised ligand",1 µM,0.8%
COc1cnc(Nc2cccc(S(N)(=O)=O)c2)nc1N1CCN(c2ccccc2)CC1,"binding, competition with immobilised ligand",1 µM,100%
N[C@@H]1CCN(c2nccc(-c3cnn4ncccc34)n2)C1,binding,1 µM,100%
O=C(NCCCN1CCOCC1)c1ccc(Nc2ncc(Cl)c(-c3ccc(Cl)s3)n2)cc1,"binding, competition with immobilised ligand",1 µM,0.85%
CC1=C(C#N)[C@@H](c2ccc3[nH]nc(C)c3c2)C(C#N)=C(c2ccc(Cl)cc2)N1,"cell-free assay, competition with immobilised ligand",1 µM,100%
COc1ncc2cc3ccccc3nc2c1C#N,"cell-free assay, competition with immobilised ligand",5 µM,100%
COc1cc(-c2cn(C3CCc4c(F)cccc4N(CC(F)(F)F)C3=O)nn2)ccc1-n1cnc(C)c1 (stereo not shown),"cell-free assay, competition with immobilised ligand",1 µM,100%
O=C(c1ccc(Nc2nccc(-c3cc4ccccc4s3)n2)cc1)N1CCC(N2CCCC2)CC1,"binding, competition with immobilised ligand",1 µM,0.3%
CN(c1nccc(-c2cnn3ncccc23)n1)C1CC1,binding,1 µM,100%
Nc1ncc2c(n1)-c1c([nH]c3ccc(C#CC4CC4)cc13)CCCC2,"binding, competition with immobilised ligand",1 µM,98%
CNC(=O)Nc1ccc2c(c1)CC[C@@]21OC(=O)N(CC(=O)N(Cc2ccc(F)cc2)[C@@H](C)C(F)(F)F)C1=O,"cell-free assay, competition with immobilised ligand",1 µM,100%
CN(CCCC(F)(F)F)c1nccc(-c2cnn3ncccc23)n1,binding,1 µM,100%
Cc1c(C(=O)O)cc(-c2ccc(C3CCNCC3)cc2)c2ccc(-c3ccc(C(F)(F)F)cc3)cc12,"cell-free assay, competition with immobilised ligand",1 µM,99%
F[C@@H]1CCN(c2nccc(-c3cnn4ncccc34)n2)C1,binding,1 µM,100%
c1ccc(N2CCN(Cc3nc4ccccc4[nH]3)CC2)nc1,"cell-free assay, competition with immobilised ligand",1 µM,100%
CN(C)c1ncc(F)c(-c2cnn3ncccc23)n1,binding,1 µM,95%
O=C(NCc1ncc(C(F)(F)F)cc1Cl)c1ccc2c(c1)C1(CCS(=O)(=O)CC1)[C@@H](C1CC1)N2S(=O)(=O)c1ccc(F)cc1,"cell-free assay, competition with immobilised ligand",1 µM,73%
C[C@@H]1CCN(c2nccc(-c3cnn4ncccc34)n2)C1,binding,1 µM,19%
O=C(Nc1c[nH]nc1C(=O)NC1CCNCC1)c1cc(F)cc(F)c1,"binding, competition with immobilised ligand",1 µM,95%
